Experiments:
[1] = target: T1, ATP-dependent translocase ABCB1 (Homo sapiens, UniProt P08183); assay: Inhibition of human multidrug resistant gene Pgp expressed in MDCK2 cells assessed as calcein-AM accumulation at 10 uM after 40 mins; format: cell-based; set-up: scale not given: the % may be the effect or the level left; conditions: mdck-ii
[2] = target: T2, Broad substrate specificity ATP-binding cassette transporter ABCG2 (Homo sapiens, UniProt Q9UNQ0); assay: Inhibition of human BCRP mediated mitoxantrone accumulation in wild type MCF7 cells at 5 uM by flow cytometry; format: cell-based; set-up: scale not given: the % may be the effect or the level left; conditions: mcf7, 5 µM
T2 sequence (Q9UNQ0 whole entry): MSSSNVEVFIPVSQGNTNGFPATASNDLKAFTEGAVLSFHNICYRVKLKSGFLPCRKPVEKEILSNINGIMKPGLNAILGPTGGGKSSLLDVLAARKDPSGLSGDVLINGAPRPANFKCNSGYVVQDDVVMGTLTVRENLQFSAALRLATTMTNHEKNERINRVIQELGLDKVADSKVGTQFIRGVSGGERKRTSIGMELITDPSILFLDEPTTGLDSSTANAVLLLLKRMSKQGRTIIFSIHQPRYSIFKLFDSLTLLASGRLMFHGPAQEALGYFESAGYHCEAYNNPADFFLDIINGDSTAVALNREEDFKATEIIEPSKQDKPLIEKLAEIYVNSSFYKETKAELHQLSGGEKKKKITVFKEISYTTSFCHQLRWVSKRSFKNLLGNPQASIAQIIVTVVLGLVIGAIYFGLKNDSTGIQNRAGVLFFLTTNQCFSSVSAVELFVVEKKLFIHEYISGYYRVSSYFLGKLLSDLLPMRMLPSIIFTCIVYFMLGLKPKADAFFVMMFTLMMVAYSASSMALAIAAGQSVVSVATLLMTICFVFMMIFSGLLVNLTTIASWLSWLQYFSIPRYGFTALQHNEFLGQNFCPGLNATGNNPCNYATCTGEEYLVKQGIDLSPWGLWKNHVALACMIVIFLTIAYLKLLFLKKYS

[3] = target: T2, Broad substrate specificity ATP-binding cassette transporter ABCG2; assay: Inhibition of human BCRP mediated mitoxantrone accumulation in mitoxantrone resistant MCF7 cells at 5 uM by flow cytometry; format: cell-based; set-up: scale not given: the % may be the effect or the level left; conditions: mcf7, 5 µM
Procedure, shortened: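 MCF-7/MX cells (selected in 250 nM mitoxantrone) trypsinized and resuspended at ~10^6 cells/ml in serum-free RPMI. Preincubated 15 min at 37 °C with compound (5 uM final) or vehicle (0.5% DMSO), then mitoxantrone 3 uM final added for 30 min. Stopped with ice-cold PBS and washed. Read by flow cytometry (488 nm excitation, 670 nm bandpass) as % area right of a marker set on MCF-7/WT autofluorescence (<5%). n = 4; FTC 10 uM as positive control.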

[4] = target: T1, ATP-dependent translocase ABCB1; assay: Inhibition of human multidrug resistant gene Pgp expressed in MDCK2 cells assessed as calcein-AM accumulation at 1 uM; format: cell-based; conditions: mdck-ii
Procedure, shortened: (§1)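 MDCKII/WT or human MDR1-transfected MDCKII/MDR1 cells (passages 8-17) seeded at 5.0 x 10^4 cells/well and cultured 24 h. Washed, then preincubated 30 min at 37 °C with compound in DMSO-HBSS (≤1% DMSO). Calcein-AM added to 2 uM final, and fluorescence (ex 485/em 535 nm) read every 10 min over 40 min. Accumulation taken at 40 min relative to untreated MDCKII/MDR1, or scaled to the WT-minus-MDR1 fluorescence difference.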

P-gp (ABCB1), wild type = P-gp (ABCB1), wild type (Homo sapiens, UniProt P08183); assay: Inhibition of human wild type Pgp expressed in MDCK2 cells assessed as calcein-AM accumulation at 50 uM after 40 mins; format: cell-based, MDCK-II; conditions: MDCK2 cells expressing human wild type Pgp, probe calcein-AM; procedure, shortened: as §1
P-gp (ABCB1), wild type, sequence (P08183 whole entry): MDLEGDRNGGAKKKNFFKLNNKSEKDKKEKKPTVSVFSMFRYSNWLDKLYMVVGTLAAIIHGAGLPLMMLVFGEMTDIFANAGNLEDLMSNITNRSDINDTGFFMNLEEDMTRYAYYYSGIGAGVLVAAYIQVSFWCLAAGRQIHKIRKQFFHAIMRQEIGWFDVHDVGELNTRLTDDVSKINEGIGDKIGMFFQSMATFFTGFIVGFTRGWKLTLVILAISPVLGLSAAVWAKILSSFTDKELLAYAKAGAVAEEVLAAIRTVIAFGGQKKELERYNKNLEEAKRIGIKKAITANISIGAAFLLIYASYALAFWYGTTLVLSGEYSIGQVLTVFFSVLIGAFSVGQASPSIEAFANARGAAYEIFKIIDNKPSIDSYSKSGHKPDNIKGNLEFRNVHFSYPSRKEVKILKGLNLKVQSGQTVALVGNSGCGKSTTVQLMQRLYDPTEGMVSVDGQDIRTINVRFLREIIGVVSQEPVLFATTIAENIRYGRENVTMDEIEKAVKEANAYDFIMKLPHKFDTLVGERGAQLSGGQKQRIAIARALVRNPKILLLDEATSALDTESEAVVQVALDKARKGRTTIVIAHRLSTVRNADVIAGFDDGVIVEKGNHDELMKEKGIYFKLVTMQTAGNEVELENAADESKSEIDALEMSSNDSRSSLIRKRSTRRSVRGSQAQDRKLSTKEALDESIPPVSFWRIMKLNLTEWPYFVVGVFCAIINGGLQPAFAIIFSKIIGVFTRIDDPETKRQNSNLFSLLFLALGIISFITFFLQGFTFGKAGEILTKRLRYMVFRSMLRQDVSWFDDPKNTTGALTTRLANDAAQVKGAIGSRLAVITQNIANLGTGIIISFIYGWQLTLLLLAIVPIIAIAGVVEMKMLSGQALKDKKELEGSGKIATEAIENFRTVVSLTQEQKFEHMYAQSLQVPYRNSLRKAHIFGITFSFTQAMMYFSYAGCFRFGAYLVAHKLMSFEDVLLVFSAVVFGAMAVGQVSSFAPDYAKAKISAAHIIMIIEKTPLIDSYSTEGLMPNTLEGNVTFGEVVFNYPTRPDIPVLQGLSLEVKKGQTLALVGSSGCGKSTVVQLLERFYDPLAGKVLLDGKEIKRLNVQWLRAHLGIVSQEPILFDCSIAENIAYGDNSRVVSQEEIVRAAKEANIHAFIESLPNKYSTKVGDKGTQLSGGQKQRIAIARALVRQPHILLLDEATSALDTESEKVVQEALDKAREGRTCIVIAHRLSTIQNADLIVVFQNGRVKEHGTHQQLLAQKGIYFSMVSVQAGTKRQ

MCF7 [5] = assay: Antiproliferative activity against wild type human MCF7 cells after 72 hrs by MTT assay; format: functional, cell-based; conditions: MCF7, 72 h
Procedure, shortened: (§2)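 MCF-7/WT and MCF-7/Adr cells (Adr line kept in medium with 10 uM doxorubicin; RPMI 1640, 10% FBS) exposed to compound for 72 h. MTT then added for 3 h, cells washed with PBS, and formazan dissolved in DMSO. Absorbance read at 590 nm, 3 determinations per concentration, IC50 derived from the concentration-response curve.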

MCF7 [6] = assay: Antiproliferative activity against adriamycin resistant human MCF7 cells after 72 hrs by MTT assay; format: functional, cell-based; conditions: MCF7, 72 h; procedure, shortened: as §2
[7] = target: T1, ATP-dependent translocase ABCB1; assay: Inhibition of human wild type gene Pgp expressed in MDCK2 cells assessed as calcein-AM accumulation at 1 uM; format: cell-based; conditions: mdck-ii; procedure, shortened: as §1
[8] = target: T2, Broad substrate specificity ATP-binding cassette transporter ABCG2; assay: Inhibition of human BCRP mediated mitoxantrone accumulation in mitoxantrone resistant MCF7 cells at 10 uM by flow cytometry; format: cell-based; set-up: scale not given: the % may be the effect or the level left; conditions: mcf7, 10 µM
Procedure, shortened: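 MCF-7/MX cells are maintained in 250 nM mitoxantrone, then trypsinized, washed in ice-cold PBS and resuspended in serum-free RPMI 1640. They are pre-incubated 15 min at 37 °C with compound or vehicle (0.5% v/v DMSO), then exposed to mitoxantrone (3 uM final) for 30 min. Uptake is stopped with ice-cold PBS and cells are washed. Flow cytometry uses 488 nm excitation and a 670 nm filter. The read-out is % area beyond a marker set on MCF-7/WT autofluorescence (<5%).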

T1 sequence (P08183 whole entry): as above

Row | Structure (SMILES) | Activity [1] | also measured
1 | COc1ccc(/C=C/C(=O)c2ccc(OC)c(OC)c2OC)c(OC)c1 | 174% | 
2 | O=C1c2c(O)ccc(O)c2C(=O)c2c(NCCNCCO)ccc(NCCNCCO)c21 [MITOXANTRONE] |  | Activity [2]: 439.2%
3 | O=C(/C=C/c1ccccc1)c1ccc(N2CCCCC2)cc1 | 112% | 
4 | COc1ccc(C(=O)/C=C/c2ccc(N3CCN(C)CC3)cc2)c(OC)c1 | 159% | 
5 | COc1ccc(C2CCN(C)CC2)cc1C(=O)/C=C/c1ccccc1 | 178% | 
6 | CCN1CCC(c2cc(C(=O)/C=C/c3ccncc3)c(OC)cc2OC)CC1 | 151% | 
7 | O=C(/C=C/c1ccc(Cl)cc1)c1ccc(N2CCCCC2)cc1 | 103% | 
8 | COc1cc(OC)c(C2CCN(C)CC2)c(O)c1C(=O)/C=C/c1ccc(N2CCN(C)CC2)cc1 | 118% | 
9 | COc1cc(OC)c(N2CCN(C)CC2)cc1C(=O)/C=C/c1ccc(N2CCN(C)CC2)cc1 | 107% | 
10 | COc1ccc(/C=C/C(=O)c2ccc(OC)cc2OC)c(OC)c1 | 172% | 
11 | O=C(/C=C/c1ccccc1Cl)c1ccc(N2CCNCC2)cc1 | 139% | 
12 | CCN1CCC(c2cc(C(=O)/C=C/c3ccccc3)c(OC)cc2OC)CC1 | 256% | Activity [4]: Active; IC50 (MCF7 [5]): 4.8 µM; IC50 (MCF7 [6]): 6.1 µM; Activity [7]: Active
13 | COc1ccc2c3c([nH]c2c1)[C@H](C=C(C)C)N1C(=O)[C@@H]2CCCN2C(=O)[C@@H]1C3 [FUMITREMORGIN] |  | Activity [8]: 274.5%

Continued, in another order:

Row | Activity [1] | Structure (SMILES) | also measured
14 | 103% | COc1ccc(C(=O)/C=C/c2ccc(C(F)(F)F)cc2)c(OC)c1 | 
15 | 176% | COc1cc(OC)c(N2CCN(C)CC2)cc1C(=O)/C=C/c1ccccc1 | 
16 | 101% | COc1ccc(C(=O)/C=C/c2ccc(Cl)cc2)c(OC)c1 | Activity [3]: 348.6%
17 | 178% | COc1ccc(/C=C/C(=O)c2ccc(N3CCCCC3)cc2)c(OC)c1 | 
18 | 247% | CCN1CCC(c2cc(C(=O)/C=C/c3ccc(Cl)cc3)c(OC)cc2OC)CC1 | 
19 | 102% | COc1cc(OC)c(C2CCN(C)CC2)cc1C(=O)/C=C/c1ccc(N2CCN(C)CC2)cc1 | 
20 | 117% | COc1cc(OC)c(C2CCN(C)CC2)cc1C(=O)/C=C/c1ccncc1 | 
21 | 135% | O=C(/C=C/c1ccc(Cl)cc1)c1ccc(N2CCNCC2)cc1 | 
22 | 120% | CCN1CCC(c2cc(C(=O)/C=C/c3ccc(N4CCN(C)CC4)cc3)c(OC)cc2OC)CC1 | 
23 | 280% | CCN1CCC(c2cc(C(=O)/C=C/c3ccccc3Cl)c(OC)cc2OC)CC1 | Activity [4]: Active; inhibition at 40 min, 50 µM (P-gp (ABCB1), wild type): > 100%; IC50 (MCF7 [5]): 2.6 µM; IC50 (MCF7 [6]): 3.6 µM; Activity [7]: Active
24 | 222% | COc1cc(OC)c(N2CCN(C)CC2)cc1C(=O)/C=C/c1ccccc1Cl | 
25 | 216% | COc1ccc(/C=C/C(=O)c2ccc(N3CCNCC3)cc2)c(OC)c1 | Activity [4]: Active; Activity [3]: 188.4%; IC50 (MCF7 [6]): 21.5 µM; Activity [7]: Active
26 | 170% | COc1cc(OC)c(C2CCN(C)CC2)cc1C(=O)/C=C/c1cccnc1 | 
27 | 164% | COc1cc(OC)c(C2CCN(C)CC2)cc1C(=O)/C=C/c1ccccn1 | 

— ChEMBL document CHEMBL1143908, “Functionalized chalcones as selective inhibitors of P-glycoprotein and breast cancer resistance protein” (Bioorg Med Chem, 2008)
